DAGLB inh = DAGLB lipase inhibitors, primary screen, biochemical, fluorescence, HTS; Diacylglycerol lipase-beta (Homo sapiens), Q8NCG7; HEK293T DAGLB membrane lysate, EnzChek fluorogenic substrate; inhibition, % at 5.17 µM; 340,000 tested, 0.059% active; AID 504411, 2011; in the data active means inhibition above about 34%
Target sequence (Q8NCG7 whole entry, looked up): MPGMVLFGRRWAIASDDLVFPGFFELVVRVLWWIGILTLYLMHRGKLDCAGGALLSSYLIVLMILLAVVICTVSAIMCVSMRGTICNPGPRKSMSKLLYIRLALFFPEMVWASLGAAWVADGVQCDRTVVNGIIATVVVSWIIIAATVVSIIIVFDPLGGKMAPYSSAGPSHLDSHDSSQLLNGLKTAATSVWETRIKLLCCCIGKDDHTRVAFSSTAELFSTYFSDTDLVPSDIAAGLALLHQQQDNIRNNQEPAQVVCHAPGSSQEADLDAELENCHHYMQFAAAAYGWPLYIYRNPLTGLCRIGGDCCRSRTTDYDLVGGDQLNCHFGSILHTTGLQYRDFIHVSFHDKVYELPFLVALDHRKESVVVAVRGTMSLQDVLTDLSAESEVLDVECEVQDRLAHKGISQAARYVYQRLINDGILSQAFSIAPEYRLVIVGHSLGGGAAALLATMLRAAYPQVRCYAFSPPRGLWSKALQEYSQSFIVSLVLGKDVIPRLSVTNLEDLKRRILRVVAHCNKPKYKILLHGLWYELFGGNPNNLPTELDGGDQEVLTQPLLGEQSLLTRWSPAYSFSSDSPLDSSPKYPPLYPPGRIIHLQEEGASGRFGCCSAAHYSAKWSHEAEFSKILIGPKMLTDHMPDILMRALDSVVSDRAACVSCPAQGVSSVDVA
rRNA inh HTS = reduced GFP signal of wild-type E. coli, primary screen, bacterial rRNA inhibitor project, GFP/RFP fluorescence, OD600, single point. E. coli WT GFP vs humanized-ribosome RFP mutants, 24 h; hits give low values; DMSO median 0, no signal -100. GFP signal change (wild-type ribosome), % (test concentration not listed). 350,000 tested, 1.6% active. AID 720706, 2013;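 active means significant combined selectivity score with lowered wild-type GFP, culture density cut under 30%, mutant RFP and density less affected; inactive means any of these conditions unmet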
Cneo AK release = Cryptococcus neoformans cell lysis inducers, primary screen, AK release luminescence, single concentration; C. neoformans lysis, adenylate kinase release luminescence, 4 h; normalised: neutral wells 0, clomiphene wells 100; lysis activity, % at 15 µM; 360,000 tested, 0.2% active;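 active means mean lysis activity across replicates of at least 80%, whatever share of replicates individually reach that level; inactive means mean lysis activity below 80%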
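Material – Cryptococcus neoformans yeast cells · Quantity – 5 × 10^6 yeast cells/mL · Buffer or medium – YPD medium · Compound – single dose · Timing – 4 h static compound exposure, 37 °C, read 1 h post-reagent · Signal – adenylate kinase release luminescence · Read-out basis – lysis from increased AK signal · Benchmarks – Clomiphene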
hiPSC survival = enhancers of single-cell hiPSC survival, primary screen, ATPlite luminescence; 100% = ROCK inhibitor wells, 0% = DMSO; survival enhancement, % at 20 µM; 360,000 tested, 0.044% active; AID 602274, 2012; in the data active means survival enhancement above about 18%;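 further: cells exposed to compounds for 16 hours before the ATP read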
MT1-MMP act inh = blockers of MT1-MMP proenzyme processing, primary screen, HT1080 RFP-PRO-GFP cells, GFP/RFP fluorescence; GFP/RFP ratio fluorescence, overnight; percent of plate control window, DMSO zero; GFP/RFP ratio change, % at 20 µM; 360,000 tested, 0.061% active; AID 651647, 2012;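 active means GFP/RFP ratio change of at least 30% with cell ATP level not reduced by more than half and red fluorescence within 50% of control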
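Assay system: HT1080 RFP-PRO-GFP cells. Benchmarks: DMSO vehicle wells and RFP-L50D-GFP reporter cell wells. Times: overnight cell settling, then overnight compound exposure, 37 °C, 5% CO2. Compound: 20 µM single dose, 1% DMSO. Read-out basis: GFP/RFP fluorescence ratio.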
SKN-1 block = suppressors of acrylamide-induced Pgst-4::GFP reporter in worms, primary screen, SKN-1 inhibitor project, whole organism, uHTS, GFP/RFP fluorescence ratio, strain VP596. C. elegans VP596 Pgst-4::GFP/RFP ratio, 24 h. inhibition, % at 21.8 µM. 360,000 tested, 0.49% active;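 active means interference check ratio from 0.5 to 1.5 plus GFP to RFP signal ratio inhibition reaching or exceeding a fixed threshold, cut at about 30% in these data, passing the limit was not always enough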
Large screens that a line does not name were inactive; ! = not confirmed by another sample. Sampled rows, rich in hits. Any-hit rate of the full collection: about 1.8%.

C[C@H](CO)N1C[C@H](C)[C@@H](CN(C)Cc2ccc(-c3ccccc3)cc2)Oc2ccc(NC(=O)CCCCCC(=O)Nc3ccccc3N)cc2CC1=O	none (no result: DAGLB inh, hiPSC survival, MT1-MMP act inh, SKN-1 block)
COc1ccc(C2=NN(C(=O)CN3CCCCC3)C(c3ccc(C)cc3)C2)cc1 (stereo not drawn)	none
O=C1c2ccc3c4c(ccc(c24)C(=O)N1c1ccc2ccccc2c1)CC3	SKN-1 block 35.1 (no result: rRNA inh HTS)
Cc1cccn2c(=O)c(/C=C(\C#N)C(=O)NCc3ccco3)c(N3CCCCCC3)nc12	rRNA inh HTS -29.8 (no result: DAGLB inh)
Cc1ccc(S(=O)(=O)N2C[C@@H](O)COC[C@H]3O[C@H](CC(=O)NCc4ccc5c(c4)OCO5)CC[C@@H]32)cc1	Cneo AK release 104 (no result: DAGLB inh, hiPSC survival, MT1-MMP act inh, SKN-1 block)
COCCCNC(=O)c1ccc2c3c(onc13)-c1ccccc1C2=O	SKN-1 block 62 (no result: rRNA inh HTS)
CN(Cc1c(F)cccc1Cl)C(=O)c1ccc(NS(=O)(=O)c2ccc3[nH]c(=O)[nH]c3c2)cc1	rRNA inh HTS -22
CC1=C(C(=O)OCc2ccccc2)C(c2cccnc2)c2c(n(C)c(=O)n(C)c2=O)N1 (stereo not drawn)	rRNA inh HTS -16.6!
C[C@@H]1CN([C@H](C)CO)C(=O)c2cc(-c3ccccc3F)cnc2O[C@@H]1CN(C)C(=O)c1cnccn1	none (no result: DAGLB inh, hiPSC survival, MT1-MMP act inh, SKN-1 block)
CC1CC(C)CN(C(=S)SCc2nc(N)nc(Nc3ccccc3)n2)C1 (stereo not drawn)	rRNA inh HTS -21.6 (no result: Cneo AK release)
COc1ccc(S(=O)(=O)Nc2cccc3c2O[C@@H](CN(C)Cc2ccc(Cl)c(Cl)c2)[C@@H](C)CN([C@@H](C)CO)C3=O)cc1	none (no result: DAGLB inh, Cneo AK release, hiPSC survival, MT1-MMP act inh, SKN-1 block)
O=C(NCc1ccccn1)[C@H]1[C@H](CO)[C@H]2Cn3c(cccc3=O)[C@@H]1N2CC1CCCC1	none (no result: DAGLB inh, Cneo AK release, hiPSC survival, MT1-MMP act inh, SKN-1 block)
Cc1ccc(CNC(=O)c2ccc(N(C)S(=O)(=O)c3ccccc3)cc2)cc1	rRNA inh HTS -33.0
COC(=O)C(=Nc1ccccc1)/C(C(=O)C(=O)N(C)c1ccccc1)=C(\O)c1ccccc1	rRNA inh HTS -25.0
O=C(N/N=C/c1ccccc1O)C(=O)N1CCCCCC1	rRNA inh HTS -25
CC(=O)c1sc(NC(=O)c2cc(=O)c3ccccc3o2)nc1C	none
CC(C)NC(=O)Nc1ccc2c(c1)C(=O)N([C@H](C)CO)C[C@@H](C)[C@H](CN(C)C(=O)c1ccccc1)OCCCC[C@H](C)O2	none (no result: DAGLB inh, hiPSC survival, MT1-MMP act inh, SKN-1 block)
Cc1ccc(-c2ccc([C@H]3[C@@H](CO)N4CCCCN(S(=O)(=O)c5ccccc5C)C[C@@H]34)cc2)cc1	none (no result: DAGLB inh, hiPSC survival, MT1-MMP act inh, SKN-1 block)
CCOc1ccc(/C=N/NC(=O)c2cc(-c3cccn3C)n[nH]2)cc1	rRNA inh HTS -26.1 (no result: Cneo AK release)
Cc1ccccc1C(=O)Nc1ccc(C(=O)N/N=C/c2ccc(O)c(Br)c2)cc1	rRNA inh HTS -19.2 (no result: Cneo AK release)
COc1ccc(NC(=O)Nc2cccc3c2O[C@H](CN(C)C(=O)Nc2ccc4c(c2)OCO4)[C@H](C)CN([C@@H](C)CO)C3=O)cc1	none (no result: DAGLB inh, hiPSC survival, MT1-MMP act inh, SKN-1 block)
C[C@@H]1CCCCO[C@H](CN(C)CC2CCCCC2)[C@H](C)CN([C@@H](C)CO)C(=O)c2cc(NC(=O)Nc3cccc4ccccc34)ccc2O1	rRNA inh HTS -53.1 (no result: DAGLB inh, hiPSC survival, MT1-MMP act inh, SKN-1 block)
O=C(C[C@H]1C[C@@H]2c3cc(NC(=O)Nc4ccccc4F)ccc3O[C@@H]2[C@H](CO)O1)NCCc1ccccc1	none (no result: DAGLB inh, hiPSC survival, MT1-MMP act inh, SKN-1 block)
O=C(c1cccnc1)N1C[C@H]2[C@@H](c3ccccc31)[C@@H](CO)N2C(=O)Nc1ccccc1	none (no result: DAGLB inh, hiPSC survival, MT1-MMP act inh, SKN-1 block)
O=C1CCCc2c1[nH]c1ccccc21	none (no result: rRNA inh HTS)
CCOC(=O)c1ccc(NC(=O)CNNC(=O)COc2ccccc2C)cc1	rRNA inh HTS -29.2
N#Cc1ccc(C(=O)N2CCC3CC2c2cc(-c4ccccc4)ccc23)cc1 (stereo not drawn)	none
COc1ccc(/C=N/NC(=O)c2cc(-c3ccc4c(c3)OCO4)n[nH]2)cc1OC	rRNA inh HTS -20.2 (no result: Cneo AK release)
CCN(CC)CCn1c(N)nc2ccccc21	none
CCN(CC(=O)Nc1ccc(NC(C)=O)cc1)C(=O)/C=C/c1cn(-c2ccccc2)nc1-c1cccs1	rRNA inh HTS -18.1
CCCNC(=O)N1c2ccccc2Sc2ccccc21	none (no result: Cneo AK release)
CC(/C=N/NC(=O)c1cc(-c2cccn2C)n[nH]1)=C\c1ccccc1	rRNA inh HTS -40.4 (no result: DAGLB inh)
CC(C)Oc1ccc(C(CC(=O)O)NC(=O)Cc2ccc(Cl)cc2)cc1 (stereo not drawn)	none

Compound activity: PubChem, several laboratories
